MrgX1 PAM = allosterically activates human MrgX1 receptor signaling | Q96LB2 | MrgX1-HEK293, Fluo-4 calcium flux, FDSS; active compounds read high | B-score at 10 µM | 0.63% of 310,000 active | AID 588675;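 active means plate-corrected calcium response at least 3 library SD above typical, normal starting fluorescence, not activating the receptor alone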;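 further: compound read alongside a low EC10 to EC30 dose of BAM8-22 agonist; peak minus trough fluorescence over baseline measured at the second addition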
Target sequence (Q96LB2 whole entry, looked up): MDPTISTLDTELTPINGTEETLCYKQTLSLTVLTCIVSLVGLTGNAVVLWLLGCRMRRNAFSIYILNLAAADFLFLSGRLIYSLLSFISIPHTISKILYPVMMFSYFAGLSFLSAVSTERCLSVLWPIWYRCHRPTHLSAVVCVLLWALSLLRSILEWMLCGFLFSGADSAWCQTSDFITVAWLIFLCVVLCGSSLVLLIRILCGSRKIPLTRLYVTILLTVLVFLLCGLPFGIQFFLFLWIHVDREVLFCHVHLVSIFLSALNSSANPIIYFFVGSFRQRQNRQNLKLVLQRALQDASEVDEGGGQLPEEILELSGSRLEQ
MrgX1 agonist = agonists of human MrgX1 receptor. 0.44% of 310,000 active. B-score at 10 µM. Q96LB2. MrgX1-HEK293 cells, Fluo-4 calcium fluorescence, agonist mode; active compounds read high;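 active means calcium response B-score plate-corrected fluorescence ratio at least 3 library SD, with starting fluorescence B-score inside 5 SD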
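times = overnight plating, then 30 min 37 °C plus 30 min room-temperature dye loading | assay system = stable human MrgX1 HEK293 cell line | input = fifteen thousand cells per well | signal = kinetic calcium dye fluorescence, Fluo-4 NW | dosing = compound delivered in addition one of three | read-out = B-scored fluorescence response ratio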
RGS4 block = human RGS4 inhibition; P49798; B-score at 10 µM; 0.45% of 310,000 active; HEK293 M3R/RGS4 inducible, Fluo-4 calcium flux; active compounds read high; triggered by carbachol at its EC20;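 active means B-score, a plate-corrected calcium signal, over three deviations above library mean, with baseline fluorescence within five deviations of library mean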;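 further: RGS4 expression induced by doxycycline in cells with stable M3 receptor; B-score is computed from the integrated fluorescence ratio over baseline after carbachol; higher B-score means a larger calcium signal and so more RGS4 inhibition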
Target sequence (P49798 whole entry, looked up): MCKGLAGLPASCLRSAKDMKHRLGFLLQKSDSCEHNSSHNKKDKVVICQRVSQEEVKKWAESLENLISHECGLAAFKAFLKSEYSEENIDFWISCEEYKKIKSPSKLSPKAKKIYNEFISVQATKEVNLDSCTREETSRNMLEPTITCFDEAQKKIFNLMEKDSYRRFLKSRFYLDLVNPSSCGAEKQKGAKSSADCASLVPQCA
RGS4 pot = potentiators or activators of RGS4. 0.92% of 310,000 active. HEK293 M3R/inducible RGS4, carbachol calcium flux Fluo4; active compounds read low. B-score at 10 µM;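 active means B-score of the integrated calcium signal more than 4 SD below the library mean, with starting fluorescence not abnormally high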;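 further: negative B-score means reduced calcium response which marks RGS4 activation or potentiation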
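Test system: HEK293 cells with stable M3R and inducible RGS4; also added: carbachol at ECmax as muscarinic agonist stimulus; schedule: dye loading 30 min 37 °C, buffer rest 30 min RT; technique: kinetic calcium fluorescence imaging with Fluo4-AM dye, 2 µM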
MrgX1 antagonist = blocks BAM8-22 activation of human MrgX1 receptor | B-score at 10 µM | MRGX1-HEK293 calcium flux, Fluo-4, BAM8-22 antagonism; active compounds read low | Q96LB2 | 1.3% of 310,000 active;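 active means calcium-response B-score plate-corrected more than 3 library SD below zero, starting fluorescence within 5 deviations, no agonist response on first addition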;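 further: peak minus trough fluorescence over baseline after final BAM8-22 challenge near maximal dose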
MrgX1 ag reconf = reconfirmed activator of human MrgX1 receptor signaling. AID 602412. activation, % at 10 µM. shares compounds with MrgX1 agonist. 78% of 600 active. MrgX1-HEK293, Fluo-4 calcium fluorescence, FDSS;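 active means calcium signal rise, corrected for plate position, at least 3 library SD high, with starting brightness within 5 such deviations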; further: reference of the scale not given here
MrgX1 PAM conf = human MrgX1 positive allosteric modulation, re-confirmation; activation (ratio percentage), % at 10 µM; 13% of 1,200 active; MrgX1-HEK293, Fluo-4 calcium fluorescence, FDSS; shares compounds with MrgX1 PAM;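 active means ratio at least 3 SD above the weak peptide control, stable starting fluorescence, no direct agonism earlier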;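 further: compound followed by low BAM8-22 agonist challenge near EC20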
HEK293 Ca flux = activity in parental HEK293 cells lacking MrgX1 | fluorescence ratio F(max-min)/F0 at 10 µM | shares compounds with MrgX1 antagonist | Fluo-4 calcium fluorescence, FDSS | 2% of 4,000 active;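 active means duplicate-averaged calcium fluorescence ratio at least three times the standard deviation of buffer wells, a nonspecific response in parental cells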
HEK293 Ca counter = MrgX1 allosteric activator counter-screen hit in parental HEK293 cells; shares compounds with MrgX1 antagonist; parental HEK293 calcium flux, Fluo-4 fluorescence ratio; active compounds read high; fluorescence ratio F(max-min)/F0 at 10 µM; 0.4% of 4,000 active; AID 624114;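 active means calcium fluorescence ratio, averaged over duplicates, at least 3 SD of the buffer-well ratio, meaning a nonspecific response in receptor-free cells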;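 further: untransfected parental HEK293 lacking MrgX1 used as counterscreen for MrgX1 allosteric activators; fluorescence change taken during the second addition on a kinetic imager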
HEK293 Ca cntr2 = counter-screen for MrgX1 activators: effect in parental HEK293 cells; fluorescence ratio F(max-min)/F0 at 10 µM; shares compounds with MrgX1 antagonist; Fluo-4 calcium fluorescence (FDSS); active compounds read high; 8.7% of 4,000 active;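 active means calcium fluorescence ratio at least three times the spread of buffer wells, meaning a non-specific response in parental cells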
The depositor's hits bear a star; i = inactive; nt = no result given. Hits are enriched below; roughly 3.5% of the tested compounds scored in any of these assays.

SMILES	MrgX1 PAM	MrgX1 agonist	RGS4 block	RGS4 pot	MrgX1 antagonist	MrgX1 ag reconf	HEK293 Ca flux	HEK293 Ca counter	HEK293 Ca cntr2	others
CCN(CC)CCn1c(=S)[nH]c2cc(C(=O)NCc3ccccc3Cl)ccc2c1=O	i	i	i	i	i	nt	nt	nt	nt
Cc1ccc(Cl)cc1NC(=O)CC(O)(C(F)(F)F)C(F)(F)F	i	29.4*	i	i	i	196.0%*	i	i	46.9*
COc1ccc(OCCC(=O)NCC23CC4CC(CC(C4)C2)C3)cc1	8.85*	i	i	i	i	nt	i	i	i	MrgX1 PAM conf=i
COc1ccc(OC(=O)COc2cccc(C)c2)cc1	i	i	i	i	i	nt	nt	nt	nt
Cc1cc(C)nc(/N=C(\N)Nc2ccc(-c3ccccc3)cc2)n1	i	74*	i	-7.1*	i	300.2%*	i	i	i
CCOc1ccc(N/C(N)=N/c2nc(C)cc(C)n2)cc1	i	142*	i	i	i	434.3%*	i	i	94.4*
CC(C)(C)c1ccc(S(=O)(=O)/N=C2\C=C(NS(=O)(=O)c3ccccc3)C(=O)c3ccccc32)cc1	i	26.7*	i	i	i	80.0%*	i	i	57.2*
COc1ccc(CCNc2cc(C)nc(N)n2)cc1OC	i	44.6*	i	i	i	241.8%*	i	i	i
Cc1cccc(N(C)C(=O)c2cnn(-c3ccccc3)c2C)c1	12.6*	i	i	i	i	nt	i	i	i	MrgX1 PAM conf=i
COc1cccc(NC(=O)C2CCCN2C(=O)Nc2ccccc2)c1 (stereo not drawn)	i	i	i	i	i	nt	nt	nt	nt
O=C(Nc1ccc(Cl)cc1Cl)c1ccc2c(=O)n3c(nc2c1)CCC3	i	85*	i	i	i	461.8%*	i	i	107*
CC1(c2ccc(OC(F)F)cc2)NC(=O)N(CC(=O)c2ccc3c(c2)OCO3)C1=O (stereo not drawn)	i	35*	i	i	i	175.6%*	i	i	54.6*
CS(=O)(=O)C1=NSC2=NC(=O)/C(=C\c3ccc(OS(=O)(=O)c4ccccc4)cc3)C(=N)N21	29.8*	i	i	i	i	nt	i	i	i	MrgX1 PAM conf=25.4%*
COc1cc2c(cc1OC)C(c1ccccc1C(F)(F)F)CC(=O)N2 (stereo not drawn)	i	28.8*	i	i	i	i	i	i	i
CCOC(=O)N1CCN(C(=O)c2c[nH]c3ccc(S(=O)(=O)N(C)c4cccc(C)c4)cc3c2=O)CC1	i	34.2*	i	i	i	191.5%*	i	i	49.5*
CCN1C(=O)CC(c2ccco2)Sc2ccccc21 (stereo not drawn)	i	i	i	i	i	nt	nt	nt	nt
O=C1/C(=C/c2ccccc2O)SC(=S)N1Cc1cccnc1	i	i	i	i	i	nt	nt	nt	nt
C[C@@]12C(=O)N(c3ccc(F)cc3)C(=O)N1[C@@H]1c3ccccc3OC[C@@H]1[C@H]2c1ccccc1	i	i	i	i	i	nt	nt	nt	nt
Cc1sc2ncnc(N(C)C3CCCCC3)c2c1C	i	37.8*	i	i	i	i	i	i	i
Cc1c(Cl)cccc1N=C1SCCN1C(=O)CN1C(=O)NC2(CCCC2)C1=O	i	i	i	i	i	nt	nt	nt	nt
COc1ccccc1CC(=O)Nc1nc(-c2ccc(F)c(F)c2)cs1	i	i	i	i	i	nt	nt	nt	nt

Screens (PubChem BioAssay)
